# Source: PubChem BioAssay (The Scripps Research Institute Molecular Screening Center)
# PAD4 FP inh – human PAD4 inhibitors, primary screen, biochemical, fluorescence polarization, 1536-well format; AID 485272, 2010; inhibition, % at 6.36 µM; 330,000 compounds, 0.41% hits; Protein-arginine deiminase type-4 (Homo sapiens), Q9UM07; recombinant PAD4, RCA probe fluorescence polarization;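 active = percent inhibition above a cutoff equal to the mean of all tested compounds plus 3 SD, cut at about 15% in these data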
# PME-1 primary – PME-1 inhibitors via competitive probe labeling, primary screen, biochemical, fluorescence polarization, FP-Rh probe, HTS; Protein phosphatase methylesterase 1 (Homo sapiens), Q9Y570; recombinant PME-1; inhibition, % at 5.9 µM; 320,000 compounds, 0.53% hits; AID 2130, 2009;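 active = inhibition above the campaign mean of all compounds plus 3 SD, cut at about 26% in these data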;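 also: competitive labeling of PME-1 active site by serine hydrolase directed probe; inhibitors block probe labeling so polarization falls and inhibition rises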
# Target sequence (Q9Y570 whole entry, looked up): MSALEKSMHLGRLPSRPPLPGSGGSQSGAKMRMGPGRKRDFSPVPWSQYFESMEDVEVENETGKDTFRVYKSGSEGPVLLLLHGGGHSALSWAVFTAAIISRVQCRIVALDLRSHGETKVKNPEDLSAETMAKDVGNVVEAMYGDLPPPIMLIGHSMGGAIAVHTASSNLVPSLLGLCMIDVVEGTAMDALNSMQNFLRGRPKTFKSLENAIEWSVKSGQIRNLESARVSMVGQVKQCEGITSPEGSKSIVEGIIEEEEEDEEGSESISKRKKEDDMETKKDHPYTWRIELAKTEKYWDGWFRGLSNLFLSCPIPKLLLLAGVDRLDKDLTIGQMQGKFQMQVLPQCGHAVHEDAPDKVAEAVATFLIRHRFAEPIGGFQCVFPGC
# LYPLA2 counter – LYPLA2 inhibitors, primary screen, counter-screen for PME1 inhibitor project, biochemical, fluorescence polarization, FP-Rh probe ABPP; Acyl-protein thioesterase 2 (Homo sapiens), O95372; recombinant LYPLA2; inhibition, % at 5.9 µM; 320,000 compounds, 0.38% hits; AID 2177, 2009;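 active = inhibition above the screen-wide mean plus 3 SD, limit set per campaign, cut at about 26% in these data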
# Fam108B inh – mouse Fam108B serine hydrolase inhibitors, primary screen, counter-screen for RBBP9 inhibitor project, biochemical, fluorescence polarization | inhibition, % at 9.51 µM | AID 1947, 2009 | 300,000 compounds, 0.33% hits | recombinant Fam108B, FP-Rh probe fluorescence polarization;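 active = inhibition above the screen mean inhibition plus 3 SD, computed separately per campaign, cut at about 18% in these data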;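 also: inhibitors lower polarization as less probe binds the enzyme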
# LYPLA1 counter – LYPLA1 inhibitors, primary screen, counter-screen for PME1 inhibitor project, biochemical, fluorescence polarization, FP-Rh probe ABPP; AID 2174, 2009; recombinant LYPLA1; 320,000 compounds, 0.16% hits; inhibition, % at 5.9 µM;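 active = inhibition above the mean of all tested compounds plus 3 SD, set per campaign, cut at about 14% in these data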;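 also: inhibitors block serine hydrolase probe labeling of LYPLA1 so polarization falls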
# Target sequence (O75608 whole entry, looked up): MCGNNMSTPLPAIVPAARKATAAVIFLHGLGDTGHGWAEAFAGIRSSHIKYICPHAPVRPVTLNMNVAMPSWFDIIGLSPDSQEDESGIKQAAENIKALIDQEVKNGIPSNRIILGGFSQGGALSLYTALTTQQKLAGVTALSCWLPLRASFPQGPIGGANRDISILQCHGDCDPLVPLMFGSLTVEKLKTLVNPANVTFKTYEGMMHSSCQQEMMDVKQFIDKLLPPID
# RBBP9 inh – human RBBP9 inhibitors, primary screen, biochemical, fluorescence polarization, FP-Rh probe, HTS; AID 1515, 2009; Serine hydrolase RBBP9 (Homo sapiens), O75884; recombinant RBBP9; inhibition, % at 7.94 µM; 220,000 compounds, 0.2% hits;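 active = inhibition above the campaign mean of all tested compounds plus 3 SD, cut at about 14% in these data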
#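 Measured by – fluorescence polarization · Test system – RBBP9 protein · Input – 2.5 µM RBBP9 dispensing solution, before mixing · Measure – percent inhibition from mP, scaled between DMSO and no-protein wells · Benchmarks – DMSO-treated enzyme wells and wells lacking RBBP9 · Times – preincubation 30 min plus labeling 45 min at 25 °C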
# RBBP9 inh conf – human RBBP9 inhibitors, retest, confirmation, biochemical, fluorescence polarization, FP-Rh probe, triplicate; shares compounds with RBBP9 inh; recombinant RBBP9; 410 compounds, 36% hits; inhibition, % at 7.94 µM; AID 1537, 2009;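 active = inhibition above the hit cutoff derived for the primary screen, cut at about 15% in these data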
# Numbers stand for hits; . = inactive; / = no result given. Sampled rows, rich in hits. Any-hit rate of the full collection: about 1.3%.
SMILES,PAD4 FP inh,PME-1 primary,LYPLA2 counter,Fam108B inh,LYPLA1 counter,RBBP9 inh,RBBP9 inh conf
N#CCc1cnc2ccccc2n1,.,.,.,.,.,16.4,.
CCc1ccc(N2CC(C(=O)Nc3cc(C)on3)CC2=O)cc1 (stereo not drawn),.,.,.,.,.,.,/
Cc1cc(C)nc(SCc2ccc(C(=O)O)o2)n1,.,.,.,.,.,14.7,.
C[C@@]12CCC3[C@@](CC[C@@H]4[C@](C)(C(=O)O)CCC[C@@]34C)(C[C@H]1O)C2 (stereo partly drawn),.,.,.,.,.,/,/
Oc1cc(-n2cccn2)c(O)cc1-n1cccn1,.,.,.,.,.,63.0,75.6
CC(C)CC(=O)O/N=C1\C(=O)N(Cc2ccc(Cl)cc2)c2ccc([N+](=O)[O-])cc21,.,35.3,43.5,43.3,.,23.6,45.5
Cc1cccnc1CNC(=O)C1CCC(=O)N(CCc2cccc(F)c2)C1 (stereo not drawn),.,.,.,.,.,/,/
CCOC(=O)c1ccc(NC2c3ccccc3C(=O)N2c2ccccn2)cc1 (stereo not drawn),.,.,.,.,.,.,/
Cc1nnc(SCC(=O)c2ccc([N+](=O)[O-])cc2)s1,.,.,.,.,.,.,/
CN(C)c1ccc(NC(=O)c2ccc([N+](=O)[O-])cc2Cl)cc1,.,.,.,.,.,.,/
O=[N+]([O-])c1ccccc1C1Nc2cccc3cccc(c23)N1,.,.,.,.,.,32.1,27.1
CC1Cc2cc(S(=O)(=O)N3CCN(C)CC3)ccc2N1C(=O)C1CC1 (stereo not drawn),.,.,.,.,.,/,/
Cc1cc(OC(=O)c2ccc(S(=O)(=O)N3CCOCC3)cc2)c([N+](=O)[O-])c(=O)[nH]1,/,/,/,/,/,.,/
CC(C)c1cc(Nc2cccc(O)c2)cc(C(C)C)c1O,.,.,.,.,.,15.8,.
CC(C)C1/C(=N/O)CC(c2ccccc2)NC1c1ccccc1 (stereo not drawn),.,.,.,.,.,14.8,.
CCOC(=O)CNC(=O)N1CCCC(N(C)CCc2ccccc2)C1 (stereo not drawn),.,.,.,.,.,/,/
Cc1nn(C(C)C(=O)O)c(=O)c2ccccc12 (stereo not drawn),.,.,.,.,.,17.9,.
CC(=O)Nc1ccc(NC2=CC(=O)c3ccccc3C2=O)cc1,.,.,.,.,.,/,/
COc1cc(C(=O)OCC(=O)c2c(N)n(C)c(=O)n(C)c2=O)ccc1OCCC(C)C,.,.,.,.,.,.,/
CC1Sc2ccc(S(=O)(=O)N3CCC(C(=O)N(C)Cc4ccco4)CC3)cc2NC1=O (stereo not drawn),.,.,.,.,.,/,/
Oc1ccc(/C=N/NC(=S)Nc2cccnc2)c(O)c1O,/,/,/,/,/,41.8,52.5
O=C(Cn1cnc2c(OCc3ccccc3)ncnc21)N[C@H](CO)Cc1cc2ccccc2[nH]1,.,/,/,/,/,/,/
CCOC(=O)c1c(C)[nH]c(N=Nc2ccccc2)c1C,.,.,.,.,.,14.9,.
Oc1ccc(-c2csc(Nc3ncccn3)n2)cc1O,/,/,/,/,/,19.5,40.1
COc1cccc(CNc2ccc(N3CCCCC3)cc2)c1OC,.,.,.,.,.,14.4,17.1
SMILES,PAD4 FP inh,PME-1 primary,LYPLA2 counter,Fam108B inh,LYPLA1 counter,RBBP9 inh,RBBP9 inh conf
CCc1ccc(OCC(=O)O/N=C(\N)c2cccnc2)cc1,.,.,.,.,.,15.0,.
O=C(C1COc2ccccc2O1)N1CCCC1 (stereo not drawn),.,.,.,.,.,15.4,.
CCC(C)(C)NC(=O)/C=C/c1cccs1,.,.,.,.,.,17.8,.
CCOC(=O)C1=C(COC(=O)CCOc2ccccc2)NC(=O)NC1C (stereo not drawn),.,.,.,/,.,/,/
O=C(OCC(=O)N1CCN(C(=O)c2ccco2)CC1)c1ccccc1OCc1ccc(Cl)cc1,.,.,.,.,.,20.3,.
Cc1cc(C)cc(-n2c(SC(C)C(=O)NCc3ccc4c(c3)OCO4)nc3ccccc3c2=O)c1 (stereo not drawn),.,.,.,.,.,20.8,.
COc1ccc(CS(=O)(=O)/C(Cl)=C(/Cl)C(=O)Nc2ccc(OC)nc2)cc1,.,.,.,.,.,.,/
CCOc1ccc(-c2cc(N3C(=O)Nc4ccccc4N3O)on2)cc1,.,.,.,.,.,16.2,.
C=CCn1c(=O)c2c(C)c(C)sc2n2c(Nc3ccc(OC)cc3)nnc12,.,.,.,.,.,15.6,.
Cc1cc(C)nc(SCC(=O)Nc2ccc(Br)cn2)n1,.,.,.,.,.,.,/
Cc1ccc(F)cc1CNC(=O)C1CCC(=O)N(C2CC2)C1 (stereo not drawn),.,.,.,.,.,/,/
CC(C)(C)c1nn(-c2ccccc2)c2[nH]c(=O)c(CNCc3ccc4c(c3)OCO4)cc12,.,.,.,.,.,.,/
O=C(N/N=C1\CCS(=O)(=O)c2ccc(F)cc21)c1ccc(O)cc1,.,.,.,.,.,.,/
COc1cc(/C=C/c2ccc3c(Br)cc(Br)c(O)c3n2)ccc1O,.,.,.,.,.,16.9,47.3
CCOC(=O)N1CCN(c2ncnc3c2[nH]c2ccc(OC)cc23)CC1,.,.,.,.,.,.,/
O=C(CSc1ccc2ccccc2n1)Nc1ccc(N2CCOCC2)cc1,.,.,.,.,.,.,/
Cc1ccc(NS(=O)(=O)c2ccc(-n3cccn3)cc2)nc1,.,.,.,.,.,/,/
Clc1ccc(OCc2nnc3n2CCCCC3)c(Cl)c1,.,.,.,.,.,.,/
Oc1cccc(Nc2ccccc2)c1,.,.,.,/,.,/,/
CCc1cc(/C(Cc2csc(C)n2)=N/O)c(O)cc1O,.,.,.,.,.,30.8,22.4
CC(C)CN(C(=O)c1ccco1)C1CCS(=O)(=O)C1 (stereo not drawn),.,.,.,.,.,/,/
CC1(NC(=O)Cc2csc(-c3ccc(Cl)cc3)n2)CCS(=O)(=O)C1 (stereo not drawn),.,/,/,/,/,/,/
COc1ccc(C2=Nn3c(nnc3-c3ccncc3)SC2)cc1OC,.,.,.,.,.,.,/
O=C(O)c1cccnc1SCc1cn2cc(Cl)ccc2n1,.,.,.,.,.,.,/
Cc1ccc(NCCCCO)cc1C,.,.,.,.,.,17.4,.
OCCNc1c2ccccc2nc2c(F)c(F)c(F)c(F)c12,.,.,.,.,.,.,/
O=C(c1ccc2nc(-c3ccco3)c(-c3ccco3)nc2c1)N1CCN(c2ccccc2)CC1,.,.,.,.,.,.,/
CCc1ccc(NSc2ccccc2[N+](=O)[O-])cc1,.,.,.,.,.,16.5,.
